The source of these data is ChEMBL document CHEMBL1124527, “2(1H)-quinolinones with cardiac stimulant activity. 3. Synthesis and biological properties of 6-imidazol-1-yl derivatives” (1989).

The test system of assay [1] is Canis familiaris. The assay can be described thus: Positive inotropic activity after intravenous administration of 10 ug/kg (dose) to anesthetized dog. It counts as functional, Canis lupus familiaris. Summed up: (§1)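 Dogs were anesthetized and intubated. Compound was given through a saphenous vein cannula, in 0.9% saline, 0.5 h after the standard quinazoline at 50 µg/kg, following a 0.75 h equilibration. The cycle was repeated once control levels returned, with at least 0.5 h between doses. LVP was recorded by a Millar catheter via the carotid artery and differentiated to dP/dtmax. Results are % increase in dP/dtmax, and also potency relative to the standard in the same dog: (%drug/%standard)×(dose standard/dose drug).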

Assay [2] relates to Canis familiaris. In words: 0.125 mg/kg of compound was administered orally to conscious adult Beagle dogs and the effects on cardiac contractility was determined after 1 hr. The assay is classed as functional, Canis lupus familiaris, Heart. The method in brief:
(§2)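 Conscious dogs (n = 4) were dosed orally by gavage with a solution of compound. The QA interval is the time in ms from the ECG R wave to the up-stroke of the arterial pressure pulse, measured by computer. Recordings were taken every 0.16 h from 0.5 h predose to 4 h postdose. Each point is the mean of six consecutive 8-s sets. Results are the change from the mean predose value, as mean ± SEM.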

Assay [3] deals with Canis familiaris. In words: Inotropic potencies relative to 4-[4-[2-(1,1-dioxo-2-isothiazolidinyl)ethyl]-1-piperidinyl]-6,7-dimethoxyquinazoline (50 ug/kg) in anesthetized dog. The assay is classed as functional, Canis lupus familiaris. Summed up:
as §1

For assay [4], the system named is Canis familiaris. In words: 0.125 mg/kg of compound was administered orally to conscious adult Beagle dogs (n=4) and the effects on cardiac contractility was determined after 3 hr. The assay is classed as functional, Canis lupus familiaris, Heart. The method in brief:
as §2

The subject of assay [5] is Canis familiaris. The assay can be described thus: Positive inotropic activity after intravenous administration of 50 ug/kg (dose) to anesthetized dog. It counts as functional, Canis lupus familiaris. The method in brief: as §1
The subject of assay [6] is Canis familiaris. In words: 0.5 mg/kg of compound was administered orally to conscious adult Beagle dogs and the effects on cardiac contractility was determined after 1 hr. The assay is classed as functional, Canis lupus familiaris, Heart. The method in brief:
as §2

Assay [7] has as its system Canis familiaris. The assay can be described thus: 0.5 mg/kg of compound was administered orally to conscious adult Beagle dogs (n=4) and the effects on cardiac contractility was determined after 3 hr. It counts as functional, Canis lupus familiaris, Heart. The method in brief:
as §2

Assay [8] concerns Canis familiaris. In words: 0.25 mg/kg of compound was administered orally to conscious adult Beagle dogs (n=4) and the effects on cardiac contractility was determined after 3 hr. It counts as functional, Canis lupus familiaris, Heart. The method in brief: as §2
In assay [9] the test system is Canis familiaris. In words: 0.25 mg/kg of compound was administered orally to conscious adult Beagle dogs and the effects on cardiac contractility was determined after 1 hr. It counts as functional, Canis lupus familiaris, Heart. Further details: unit: ms. The method in brief: as §2
The test system of assay [10] is Canis familiaris. In words: 2.0 mg/kg of compound was administered orally to conscious adult Beagle dogs (n=4) and the effects on cardiac contractility was determined after 3 hr. It counts as functional, Canis lupus familiaris, Heart. The method in brief: as §2
The subject of assay [11] is Canis familiaris. In words: 2.0 mg/kg of compound was administered orally to conscious adult Beagle dogs and the effects on cardiac contractility was determined after 1 hr. The assay is classed as functional, Canis lupus familiaris, Heart. The method in brief:
as §2

Assay [12] has as its system Canis familiaris. In words: Positive inotropic activity after intravenous administration of 50 ug/kg (dose) to anesthetized dogs. The assay is classed as functional, Canis lupus familiaris. The method in brief:
as §1

For assay [13], the system named is Canis familiaris. In words: Positive inotropic activity after intravenous administration of 25 ug/kg (dose) to anesthetized dog. It counts as functional, Canis lupus familiaris.
In assay [14] the test system is Canis familiaris. The assay can be described thus: 0.25 mg/kg compound was administered orally to conscious adult Beagle dogs (n=4) and the effects on cardiac contractility was determined after 3 hr. The assay is classed as functional, Canis lupus familiaris, Heart. Summed up:
as §2

Assay [15] has as its system Canis familiaris. The assay can be described thus: 0.25 mg/kg of compound was administered orally to conscious adult Beagle dogs and the effects on cardiac contractility was determined after 3 hr. The assay is classed as functional, Canis lupus familiaris, Heart. The method in brief: as §2
Assay [16] relates to Canis familiaris. In words: Positive inotropic activity after intravenous administration of 12.5 ug/kg (dose) to anesthetized dog. It counts as functional, Canis lupus familiaris. Summed up:
as §1

Structures are written as SMILES.

As to `Cc1cc(-n2cc(C#N)nc2C)cc2ccc(O)nc12`, the “Increase in dP/dTmax” value in the assay with Canis familiaris [1] is reported as 30%. Besides, the “Decrease in QA interval” value in the assay with Canis familiaris [2] and in the assay on Canis familiaris [4] was 15 in each case. Besides, the Relative inotropic potency in the assay on Canis familiaris [3] is reported as 3.
Turning to `Cc1nc(C)n(-c2cc(C)c3nc(O)ccc3c2)c1S(C)(=O)=O`, the “Increase in dP/dTmax” value in the assay with Canis familiaris [5] stood at 5%. Besides, the Relative inotropic potency in the assay on Canis familiaris [3] is recorded as 0.1.
Taken in the same sequence, the figures for `Cc1cn(-c2cc(C)c3nc(O)ccc3c2)c(-c2ccccc2)n1` were 15% and 0.3.
Taken in the same sequence, the figures for `Cc1cc(-n2cc(C(=O)c3ccccc3)nc2C)cc2ccc(O)nc12` were 31% and 0.5.
For `CSc1c(C)nc(C)n1-c1cc(C)c2nc(O)ccc2c1` the same measures were 28% and 0.9.
As for `Cc1nc(C)n(-c2cc(C)c3nc(O)ccc3c2)c1[S+](C)[O-]` (stereo not given), the “Increase in dP/dTmax” value in the assay with Canis familiaris [5] was 7%. Also, the Relative inotropic potency with Canis familiaris [3] was determined as 0.2.
As for `Cc1cn(-c2cc(C)c3nc(O)ccc3c2)c(I)n1`, the “Increase in dP/dTmax” value in the assay with Canis familiaris [1] amounted to 59%. Also, the Relative inotropic potency in the assay with Canis familiaris [3] was found to be 5.7.
As for `CC(=O)c1nc(C)cn1-c1cc(C)c2nc(O)ccc2c1`, the “Increase in dP/dTmax” value in the assay with Canis familiaris [5] was found to be 15%. Besides, in the assay with Canis familiaris [3], the Relative inotropic potency was determined as 0.3.
For `Cc1nc(C)n(-c2cc(C)c3nc(O)ccc3c2)c1I` the same measures were 17% and 0.5.
Take `Cc1cc(-n2cc(-c3ccccc3)nc2C)cc2ccc(O)nc12`: the “Increase in dP/dTmax” value in the assay on Canis familiaris [1] is given as 15%. The “Decrease in QA interval” value came out at 13 in the assay on Canis familiaris [6] and 10 with Canis familiaris [7]. This molecule showed a Relative inotropic potency in the assay with Canis familiaris [3] of 2.4.
As for `Cc1cn(-c2cc(C)c3nc(O)ccc3c2)c(C#N)n1`, in the assay with Canis familiaris [1], the “Increase in dP/dTmax” value worked out at 53%. In the assay on Canis familiaris [3], this molecule came in with a Relative inotropic potency of 4.1. Also, the “Decrease in QA interval” value in the assay on Canis familiaris [8] and with Canis familiaris [9] was 15 throughout.
Consider `Cc1cc(-n2cc(Cl)nc2C)cc2ccc(O)nc12`, for which the “Increase in dP/dTmax” value with Canis familiaris [1] is reported as 50%. In the assay with Canis familiaris [3], the Relative inotropic potency is reported as 5.6.
As to `Cc1nc(C)n(-c2cc(C)c3nc(O)ccc3c2)c1Br`, the “Decrease in QA interval” value is 13 with Canis familiaris [10] and 12 in the assay on Canis familiaris [11]. In the assay with Canis familiaris [3], this molecule returned a Relative inotropic potency of 0.7. Besides, the “Increase in dP/dTmax” value in the assay on Canis familiaris [12] worked out at 26%.
As for `Cc1cc(-n2cc(I)nc2C)cc2ccc(O)nc12`, the “Increase in dP/dTmax” value in the assay with Canis familiaris [1] is on record as 11%. Besides, the Relative inotropic potency with Canis familiaris [3] was 2.6.
Consider `CCC(=O)c1cn(-c2cc(C)c3nc(O)ccc3c2)c(C)n1`, for which the “Increase in dP/dTmax” value with Canis familiaris [5] came out at 29%. This molecule also displayed a Relative inotropic potency in the assay on Canis familiaris [3] of 0.9.
On to `CC(=O)c1c(C)nc(C)n1-c1cc(C)c2nc(O)ccc2c1`, for which the “Decrease in QA interval” value with Canis familiaris [10] came to 10; with Canis familiaris [11] it was 6. The “Increase in dP/dTmax” value in the assay with Canis familiaris [5] turned out to be 16%. The Relative inotropic potency with Canis familiaris [3] was 0.4.
As to `CC(=O)c1cn(-c2cc(C)c3nc(O)ccc3c2)c(C)n1`, the “Increase in dP/dTmax” value in the assay on Canis familiaris [1] worked out at 36%. In the assay with Canis familiaris [3], this molecule yielded a Relative inotropic potency of 2.6. The “Decrease in QA interval” value is reported as 19 in the assay on Canis familiaris [8] and 17 in the assay with Canis familiaris [9].
As for `CSc1cn(-c2cc(C)c3nc(O)ccc3c2)c(C)n1`, the “Increase in dP/dTmax” value with Canis familiaris [1] is listed as 53%. Further, in the assay on Canis familiaris [3], the Relative inotropic potency worked out at 5.
As to `Cc1cc(-n2cc([S+](C)[O-])nc2C)cc2ccc(O)nc12` (stereo not given), the “Increase in dP/dTmax” value in the assay on Canis familiaris [5] was determined as 65%. The molecule further yielded a Relative inotropic potency in the assay with Canis familiaris [3] of 0.7.
Turning to `Cc1cc(-n2cc(C(=O)C(C)C)nc2C)cc2ccc(O)nc12`, the “Increase in dP/dTmax” value with Canis familiaris [5] is on record as 24%. For the same molecule, the Relative inotropic potency in the assay on Canis familiaris [3] came to 0.6.
In the case of `Cc1nc(C)n(-c2cc(C)c3nc(O)ccc3c2)c1C#N`, the “Increase in dP/dTmax” value in the assay with Canis familiaris [5] came out at 70%. This molecule yielded a Relative inotropic potency in the assay with Canis familiaris [3] of 1.1. The “Decrease in QA interval” value in the assay on Canis familiaris [8] stood at 15; with Canis familiaris [9], 11.
Take `Cc1cc(-n2cc(S(C)(=O)=O)nc2C)cc2ccc(O)nc12`: the “Increase in dP/dTmax” value in the assay with Canis familiaris [5] amounted to 25%. Further, the Relative inotropic potency in the assay on Canis familiaris [3] is listed as 0.3.
`Cc1nc(C)n(-c2cc(C)c3nc(O)ccc3c2)c1Cl`: the “Increase in dP/dTmax” value in the assay with Canis familiaris [1] was 32%. Further, the “Decrease in QA interval” value was determined as 12 in the assay with Canis familiaris [2] and 10 in the assay on Canis familiaris [4]. Further, in the assay with Canis familiaris [3], the Relative inotropic potency amounted to 2.9.
On to `Cc1[nH]c(=O)c(C#N)cc1-c1ccncc1` [MILRINONE], for which, in the assay with Canis familiaris [13], the “Increase in dP/dTmax” value is reported as 46%. The “Decrease in QA interval” value is 7 in the assay on Canis familiaris [14] and 13 with Canis familiaris [9]. Moreover, the Relative inotropic potency in the assay with Canis familiaris [3] is 1.6.
With `Cc1cn(-c2cc(C)c3[nH]c(=O)ccc3c2)c(C)n1` [NANTERINONE], the “Decrease in QA interval” value turned out to be 17 in the assay with Canis familiaris [15] and 16 with Canis familiaris [9]. For the same molecule, the “Increase in dP/dTmax” value in the assay with Canis familiaris [16] turned out to be 40%. In the assay on Canis familiaris [3], the Relative inotropic potency was found to be 7.6.
